We go through 17 compounds from ChEMBL document CHEMBL1123837, “1-Amino-substituted 4-methyl-5H-pyrido[3',4':4,5]pyrrolo[3,2-c]pyridines: a new class of antineoplastic agents” (J Med Chem, 1987).

The subject of one data set is L1210. Put plainly: (§1) In vitro cytotoxicity against L1210 cells was determined after 48 hours of incubation. Type of data set: functional, Mus musculus. The following applies: read-out: ID50 (the source's name). In outline:
(§2)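 Exponentially growing L1210 cells were cultured in RPMI 1640 with 2 mM glutamine, penicillin/streptomycin and 10% fetal calf serum, under 5% CO2 at 37 °C. Drugs dissolved in distilled water were added to cells at 0.8 × 10^5 cells/mL for 48 h, then cells were counted. ID50 was estimated by regression of dose-response data, as the mean of two values from two independent experiments.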

In the next data set the test system is Calf thymus DNA. Nature of the data set: Binding affinity for DNA by ethidium bromide displacement assay. The data set is classed as nucleic-acid assay. The note with it: Bos taurus. The method in brief:
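Competitive ethidium bromide displacement with calf thymus DNA at 10 µg/mL in 20 mM Na phosphate buffer, 0.1 M NaCl, 1 mM EDTA, pH 7.4. The apparent DNA affinity constant is given in 10^6 M^-1 ± standard deviation, from 6 values across two independent experiments.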

Data set [1] deals with Mus musculus. Nature of the data set: In vivo antitumor activity was determined against P388 leukemia cells expressed as treated/control at the dose of (0.30-60)mg/kg; IA = Inactive. The data set is classed as functional, organism-based. In outline: (§3)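 Following NCI protocols, 10^6 viable P388 leukemia cells were inoculated ip on day 0 into male or female CDF1 hybrid mice, 10 per test group. Compounds in distilled water were given ip (0.1 mL/10 g body weight) at various doses on days 1–5. T/C = median survival day of treated / median survival day of negative controls × 100.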

Data set [2] concerns Mus musculus. Nature of the data set: In vivo antitumor activity was determined against P388 leukemia cells expressed as treated/control at yhe dose of 2.5-40 mg/kg; IA = Inactive. Type of data set: functional, organism-based. In outline:
as §3

The test system of data set [3] is Mus musculus. Nature of the data set: In vivo antitumor activity was determined against P388 leukemia cells expressed as treated/control at the dosage of 20 mg/kg. The data set is classed as functional. In outline:
as §3

For data set [4], the system named is Mus musculus. Put plainly: In vivo antitumor activity was determined against P388 leukemia cells expressed as treated/control at the dosage of 10 mg/kg. Type of data set: functional. The method in brief: as §3
Data set [5] concerns Mus musculus. Nature of the data set: In vivo antitumor activity was determined against P388 leukemia cells expressed as treated/control at the dosage of 40 mg/kg. Type of data set: functional. The method in brief: as §3
A short description of data set [6]: as §1. Type of data set: cell-based. The note with it: mouse, read-out: ID50. The method in brief: as §2
The test system of data set [7] is Mus musculus. Put plainly: In vivo antitumor activity was determined against P388 leukemia cells expressed as treated/control at the dose of (2.5-20)mg/kg; IA = Inactive. Type of data set: functional, organism-based. In outline:
as §3

Data set [8] deals with Mus musculus. Nature of the data set: In vivo antitumor activity was determined against P388 leukemia cells expressed as treated/control at the dose of 40 mg/kg; T = toxic at this dose. Type of data set: organism-based. On the set-up: dose 40 mg/kg. The method in brief: as §3
In data set [9] the test system is Mus musculus. Put plainly: In vivo antitumor activity was determined against P388 leukemia cells expressed as treated/control at the dosae of (2.5-40)mg/kg; IA = Inactive. The data set is classed as functional, organism-based. The method in brief: as §3
The subject of data set [10] is Mus musculus. Nature of the data set: In vivo antitumor activity was determined against P388 leukemia cells expressed as treated/control at the dose of (5-60)mg/kg; IA = Inactive. The data set is classed as functional, organism-based. The method in brief:
as §3

Data set [11] deals with Mus musculus. Put plainly: In vivo antitumor activity was determined against P388 leukemia cells expressed as treated/control at the dose of (2.5-40)mg/kg(nontoxic at highest dose tested.); IA = Inactive. The data set is classed as functional, organism-based. In outline: as §3
Data set [12] has as its system Mus musculus. Nature of the data set: In vivo antitumor activity was determined against P388 leukemia cells expressed as treated/control at the dose of (1.25-40)mg/kg; IA = Inactive. Type of data set: functional, organism-based. In outline:
as §3

For data set [13], the system named is Mus musculus. Put plainly: In vivo antitumor activity was determined against P388 leukemia cells expressed as treated/control at the dose of (1.25-80)mg/kg; IA = Inactive. Type of data set: functional, organism-based. In outline:
as §3

Data set [14] concerns Mus musculus. Put plainly: In vivo antitumor activity was determined against P388 leukemia cells expressed as treated/control at the dose of (2.5-20)mg/kg(nontoxic at highest dose tested.); IA = Inactive. The data set is classed as functional, organism-based. In outline:
as §3

In data set [15] the test system is Mus musculus. Put plainly: In vivo antitumor activity was determined against P388 leukemia cells expressed as treated/control at the dose of (5-100)mg/kg (nontoxic at highest dose tested.); IA = Inactive. The data set is classed as functional, organism-based. The method in brief: as §3
In data set [16] the test system is Mus musculus. Put plainly: In vivo antitumor activity was determined against P388 leukemia cells expressed as treated/control at the dose of (1.25-20)mg/kg; IA = Inactive. Type of data set: functional, organism-based. In outline:
as §3

For data set [17], the system named is Mus musculus. Put plainly: In vivo antitumor activity was determined against P388 leukemia cells expressed as treated/control at the dose of (5-50)mg/kg; IA = Inactive. Type of data set: functional, organism-based. The method in brief: as §3
For data set [18], the system named is Mus musculus. Put plainly: In vivo antitumor activity was determined against P388 leukemia cells expressed as treated/control at the dose of (80)mg/kg;T = toxic at this dose. Type of data set: functional, organism-based. In outline:
as §3

Data set [19] deals with Mus musculus. Put plainly: In vivo antitumor activity was determined against P388 leukemia cells expressed as treated/control at the dose of 80 mg/kg. The data set is classed as functional. The method in brief:
as §3

Data set [20] has as its system Mus musculus. Nature of the data set: In vivo antitumor activity was determined against P388 leukemia cells expressed as treated/control at the dose of 20 mg/kg. The data set is classed as functional. In outline: as §3
The test system of data set [21] is Mus musculus. Put plainly: In vivo antitumor activity was determined against P388 leukemia cells expressed as treated/control at the dose of 10 mg/kg. Type of data set: functional. In outline: as §3
The test system of data set [22] is Mus musculus. Nature of the data set: In vivo antitumor activity was determined against P388 leukemia cells expressed as treated/control at the dose of 40 mg/kg. The data set is classed as functional. The method in brief: as §3

Active and inactive are the calls of the source. The calls are words filed in the database; no cut-off is given here.

Consider `CCN(CC)CCCN(C)c1[nH]cc(C)c2nc3ccncc3c1-2`, for which the IC50 in the data set with L1210 (Mus musculus, L1210, 48 h) was 224 µM. In the data set on Calf thymus DNA, the K aff amounted to 6000 M⁻¹. In addition, the T/C entry with Mus musculus [1] is “inactive”.

As for `Cc1cnc(NCCCN2CCCCC2)c2c3cnccc3n(C)c12`, the T/C result with Mus musculus [2] is “inactive”. Moreover, in the data set with L1210 (Mus musculus, L1210, 48 h), the IC50 turned out to be 3.6 µM. In the data set with Calf thymus DNA, this compound yielded a K aff of 0.06.

Take `CCN(CC)CCCNc1ncc(C)c2[nH]c3ccncc3c12`: the results for the T/C in the data set with Mus musculus [3], in the data set with Mus musculus [4] and in the data set on Mus musculus [5] were 148, 135 and 155, respectively. Besides, the IC50 in the data set on L1210 turned out to be 0.34 µM.

Regarding `Cc1cnc(NCCCN2CCCC2)c2c3cnccc3n(C)c12`, in the data set with Mus musculus [2], the T/C entry is “inactive”. Besides, the IC50 in the data set with L1210 (Mus musculus, L1210, 48 h) was determined as 1.6 µM. In addition, in the data set with Calf thymus DNA, the K aff is 0.06.

Turning to `CCN(CC)CCCNc1[nH]ccc2nc3ccncc3c1-2`, in [6], the CC50 at 48 h worked out at 46 µM. In the data set on Mus musculus [7], the T/C result was “inactive”. Moreover, in the data set on Calf thymus DNA, the K aff was determined as 15000 M⁻¹. Moreover, in the data set with Mus musculus [8], the T/C entry is “Toxic”.

Take `CCN(CC)CCCNc1ncc(C)c2c1c1cnccc1n2Cc1ccccc1`: the T/C result with Mus musculus [9] was “inactive”. Besides, in the data set on L1210 (Mus musculus, L1210, 48 h), the IC50 was 6.4 µM. The compound further showed a K aff with Calf thymus DNA of 2000 M⁻¹.

On to `CN(C)CCCNc1nccc2c1c1cnccc1n2C`, for which the T/C result in the data set with Mus musculus [10] is “inactive”. For the same compound, the IC50 with L1210 (Mus musculus, L1210, 48 h) came to 1.2 µM. This compound showed a K aff with Calf thymus DNA of 20000 M⁻¹.

With `Cc1cnc(NCCCN2CCOCC2)c2c3cnccc3n(C)c12`, the T/C result in the data set with Mus musculus [11] is “inactive”. Moreover, in the data set on L1210 (Mus musculus, L1210, 48 h), the IC50 is 5.3 µM. In addition, the K aff in the data set with Calf thymus DNA amounted to 30000 M⁻¹.

On to `CCN(CC)CCNc1[nH]cc(C)c2nc3ccncc3c1-2`, for which the T/C result in the data set on Mus musculus [7] is “inactive”. For the same compound, the IC50 in the data set on L1210 (Mus musculus, L1210, 48 h) came to 19.5 µM. Further, the K aff with Calf thymus DNA was determined as 12000 M⁻¹. The T/C entry in the data set with Mus musculus [8] was “Toxic”.

For the compound `Cc1c[nH]c(NCCCN2CCOCC2)c2c3cnccc3nc1-2`, in the data set with L1210 (Mus musculus, L1210, 48 h), the IC50 worked out at 19.2 µM. For the same compound, in the data set with Mus musculus [12], the T/C result is “inactive”. For the same compound, the K aff in the data set with Calf thymus DNA came to 20000 M⁻¹.

`Cc1c[nH]c(NCCCN2CCN(C)CC2)c2c3cnccc3nc1-2`: the IC50 with L1210 (Mus musculus, L1210, 48 h) stood at 59 µM. Besides, the K aff in the data set with Calf thymus DNA came to 27000 M⁻¹. Besides, in the data set with Mus musculus [13], the T/C result was “inactive”.

Take `CCCN(CCC)CCCNc1ncc(C)c2c1c1cnccc1n2C`: the IC50 in the data set on L1210 (Mus musculus, L1210, 48 h) worked out at 8.6 µM. Moreover, in the data set on Mus musculus [14], the T/C entry is “inactive”. In the data set on Calf thymus DNA, this compound came in with a K aff of 16000 M⁻¹.

`CCN(CC)CCCCNc1ncc(C)c2c1c1cnccc1n2C` had a K aff in the data set on Calf thymus DNA of 40000 M⁻¹. For the same compound, the T/C entry in the data set with Mus musculus [15] was “inactive”.

Consider `CCCN(CCC)CCCNc1[nH]cc(C)c2nc3ccncc3c1-2`, for which, in the data set with L1210 (Mus musculus, L1210, 48 h), the IC50 was determined as 3.3 µM. The K aff with Calf thymus DNA stood at 8000 M⁻¹. Moreover, in the data set on Mus musculus [16], the T/C result was “inactive”.

As for `CCN(CC)CCCNc1nccc2c1c1cnccc1n2C`, in the data set with L1210 (Mus musculus, L1210, 48 h), the IC50 is 1.6 µM. In the data set with Calf thymus DNA, this compound showed a K aff of 17000 M⁻¹. The T/C result in the data set with Mus musculus [17] is “inactive”.

With `CCN(CC)CCCN(C)c1ncc(C)c2c1c1cnccc1n2C`, in the data set on Mus musculus [18], the T/C entry was “Toxic”. Also, in the data set with L1210 (Mus musculus, L1210, 48 h), the IC50 was found to be 52 µM. In the data set with Mus musculus [12], the T/C entry is “inactive”. In the data set with Calf thymus DNA, this compound displayed a K aff of 3000 M⁻¹.

For `CCNCCCNc1ncc(C)c2c1c1cnccc1n2C`, in the data set on L1210 (Mus musculus, L1210, 48 h), the IC50 worked out at 3.8 µM. Moreover, the T/C with Mus musculus [19] amounted to 149; in the data set with Mus musculus [20], 145; in the data set with Mus musculus [21], 127; in the data set with Mus musculus [22] it was 138. The same compound came in with a K aff with Calf thymus DNA of 50000 M⁻¹.
